According to ChEMBL document CHEMBL4251591, “Primaquine hybrids as promising antimycobacterial and antimalarial agents” (Eur J Med Chem, 2018):
≈ marks a conversion by molar mass, not a printed value.

What was measured:
[1] = test system: Mycobacterium tuberculosis; assay: Antimycobacterial activity against Mycobacterium tuberculosis H37Ra ATCC 25177 after 7 days by Alamar Blue assay; format: functional; conditions: H37Ra ATCC 25177, 168 h
In short: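 Log-phase culture washed and resuspended in supplemented Middlebrook 7H9GC broth, adjusted to McFarland No. 1, then diluted 1:20. Equal volumes of culture and DMSO-prepared compound dilutions were tested in duplicate for 7 days. 10% AlamarBlue was added, with 570/600 nm readings for background and after 24 h reincubation. Blue meant no growth, pink meant growth. MIC was the lowest concentration without visible growth.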

[2] = test system: Mycobacterium avium complex sp.; assay: Antimycobacterial activity against Mycobacterium avium complex CIT19/06 clinical isolate after 5 days by Alamar Blue assay; format: functional; conditions: CIT19/06, 120 h
Mycobacterium avium = assay: Antimycobacterial activity against Mycobacterium avium subsp. paratuberculosis CIT03 clinical isolate after 11 days by Alamar Blue assay; format: functional; conditions: CIT03, 264 h
L6 = assay: Cytotoxicity against rat L6 cells after 70 hrs by Alamar Blue-based assay; format: cell-based; conditions: L6, 70 h
In short: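 Rat skeletal myoblast L-6 cells, 4000 per well, in RPMI 1640 with 10% FBS and L-glutamine. Eleven 3-fold serial dilutions spanning 100 to 0.002 were tested for 70 h. Alamar Blue was then added for 2 h and fluorescence read at ex 536 / em 588 nm. IC50 came from linear regression of sigmoid curves, averaged over two replicate experiments, with podophyllotoxin as control.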

HEK293 = assay: Cytotoxicity against human HEK293 cells; format: cell-based
Plasmodium berghei = assay: Antimalarial activity against liver stage of firefly luciferase-expressing Plasmodium berghei infected in human HuH7 cells measured after 48 hrs post parasite addition by luciferase-based luminescence assay; format: functional, organism-based; conditions: Huh-7, 48 h
In short: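 HuH7 hepatoma cells seeded at 1.0 × 10^4 per well the day before infection. Drug-containing medium was added 1 h before 1.0 × 10^4 sporozoites, followed by centrifugation at 1800 × g for 5 min. Infection load was read by bioluminescence 48 h later, and host viability by CellTiter-Blue. IC50 came from nonlinear regression of normalized dose-response curves.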

COc1cc(NC(C)CCCNC(=O)/C=C/c2ccccc2F)c2ncccc2c1 (stereo not drawn)
MIC [1]: 32 µg/mL (≈ 78.5 µM)
MIC [2]: 128 µg/mL (≈ 314 µM)
MIC (Mycobacterium avium): 64 µg/mL (≈ 157 µM)
IC50 (L6): 1.5 µg/mL (≈ 3.68 µM)

COc1cc(NC(C)CCCNC(=O)/C=C/c2ccc(OC)c(OC)c2)c2ncccc2c1 (stereo not drawn)
MIC [1]: 128 µg/mL (≈ 285 µM)
MIC [2]: 256 µg/mL (≈ 569 µM)
MIC (Mycobacterium avium): 128 µg/mL (≈ 285 µM)
IC50 (L6): > 100 µg/mL

COc1cc(NC(C)CCCNC(=O)NNC(=O)Nc2cccc(C(F)(F)F)c2)c2ncccc2c1 (stereo not drawn)
MIC [1]: 128 µg/mL (≈ 254 µM)
MIC [2]: 128 µg/mL (≈ 254 µM)
MIC (Mycobacterium avium): 128 µg/mL (≈ 254 µM)

COc1cc(NC(C)CCCNC(=O)/C=C/c2ccc(Cl)cc2)c2ncccc2c1 (stereo not drawn)
MIC [1]: 64 µg/mL (≈ 151 µM)
MIC [2]: 128 µg/mL (≈ 302 µM)
MIC (Mycobacterium avium): 64 µg/mL (≈ 151 µM)

COc1cc(NC(C)CCCNC(=O)NN)c2ncccc2c1 (stereo not drawn)
MIC [1]: 32 µg/mL (≈ 101 µM)
MIC [2]: 32 µg/mL (≈ 101 µM)
MIC (Mycobacterium avium): 32 µg/mL (≈ 101 µM)

O=C(O)c1cn(C2CC2)c2cc(N3CCNCC3)c(F)cc2c1=O [CIPROFLOXACIN]
MIC [1]: 16 µg/mL (≈ 48.3 µM)

COc1cc(NC(C)CCCNC(=O)NNC(=O)N(CCO)CCO)c2ncccc2c1 (stereo not drawn)
MIC [1]: 256 µg/mL (≈ 571 µM)
MIC [2]: 256 µg/mL (≈ 571 µM)
MIC (Mycobacterium avium): 256 µg/mL (≈ 571 µM)

COc1cc(NC(C)CCCNC(=O)/C=C/c2ccc3c(c2)OCO3)c2ncccc2c1 (stereo not drawn)
MIC [1]: 64 µg/mL (≈ 148 µM)
MIC [2]: 64 µg/mL (≈ 148 µM)
MIC (Mycobacterium avium): 64 µg/mL (≈ 148 µM)

COc1ccc(C(=NNC(=O)NCCCC(C)Nc2cc(OC)cc3cccnc23)c2ccc(OC)cc2)cc1 (stereo not drawn)
MIC [1]: 128 µg/mL (≈ 236 µM)
MIC [2]: 256 µg/mL (≈ 473 µM)
MIC (Mycobacterium avium): 128 µg/mL (≈ 236 µM)
IC50 (L6): > 100 µg/mL

COc1cc(NC(C)CCCNC(=O)Nc2cccc(O)c2)c2ncccc2c1 (stereo not drawn)
MIC [1]: 8 µg/mL (≈ 20.3 µM)
MIC [2]: 16 µg/mL (≈ 40.6 µM)
MIC (Mycobacterium avium): 16 µg/mL (≈ 40.6 µM)
IC50 (L6): 38 µg/mL (≈ 96.3 µM)

COc1cc(NC(C)CCCNC(=O)Nc2cccc(Cl)c2)c2ncccc2c1 (stereo not drawn)
MIC [1]: 16 µg/mL (≈ 38.7 µM)
MIC [2]: 16 µg/mL (≈ 38.7 µM)
MIC (Mycobacterium avium): 16 µg/mL (≈ 38.7 µM)
IC50 (L6): 10 µg/mL (≈ 24.2 µM)

COc1cc(NC(C)CCCNC(=O)NCCCO)c2ncccc2c1 (stereo not drawn)
MIC [1]: 64 µg/mL (≈ 178 µM)
MIC [2]: 64 µg/mL (≈ 178 µM)
MIC (Mycobacterium avium): 64 µg/mL (≈ 178 µM)

COc1cc(NC(C)CCCNC(=O)NNC(=O)NCc2ccccc2)c2ncccc2c1 (stereo not drawn)
MIC [1]: 128 µg/mL (≈ 284 µM)
MIC [2]: 256 µg/mL (≈ 568 µM)
MIC (Mycobacterium avium): 128 µg/mL (≈ 284 µM)

COc1cc(NC(C)CCCNC(=O)/C=C/c2cc(OC)c(OC)c(OC)c2)c2ncccc2c1 (stereo not drawn)
MIC [1]: 256 µg/mL (≈ 534 µM)
MIC [2]: 256 µg/mL (≈ 534 µM)
MIC (Mycobacterium avium): 256 µg/mL (≈ 534 µM)
IC50 (L6): > 100 µg/mL

COc1cc(NC(C)CCCNC(=O)Nc2cccc(F)c2)c2ncccc2c1 (stereo not drawn)
MIC [1]: 2 µg/mL (≈ 5.04 µM)
MIC [2]: 8 µg/mL (≈ 20.2 µM)
MIC (Mycobacterium avium): 4 µg/mL (≈ 10.1 µM)
IC50 (L6): 9.18 µg/mL (≈ 23.2 µM)

COc1cc(NC(C)CCCNC(=O)Nc2cc(C(F)(F)F)cc(C(F)(F)F)c2)c2ncccc2c1 (stereo not drawn)
IC50 (HEK293): 7.67 µg/mL (≈ 14.9 µM)

COc1cc(NC(C)CCCNC(=O)NNC(=O)Nc2ccc(O)cc2)c2ncccc2c1 (stereo not drawn)
MIC [1]: 128 µg/mL (≈ 283 µM)
MIC [2]: 256 µg/mL (≈ 566 µM)
MIC (Mycobacterium avium): 128 µg/mL (≈ 283 µM)

COc1ccc(C(=NNC(=O)NNC(=O)NCCCC(C)Nc2cc(OC)cc3cccnc23)c2ccc(OC)cc2)cc1 (stereo not drawn)
MIC [1]: 2 µg/mL (≈ 3.34 µM)
MIC [2]: 16 µg/mL (≈ 26.7 µM)
MIC (Mycobacterium avium): 4 µg/mL (≈ 6.67 µM)
IC50 (Plasmodium berghei): 82.8 nM

COc1cc(NC(C)CCCNC(=O)NC(c2ccccc2)c2ccc(Cl)cc2)c2ncccc2c1 (stereo not drawn)
MIC [1]: 128 µg/mL (≈ 254 µM)
MIC [2]: 128 µg/mL (≈ 254 µM)
MIC (Mycobacterium avium): 128 µg/mL (≈ 254 µM)

COc1cc(NC(C)CCCNC(=O)NNC(=O)NCCc2ccccc2)c2ncccc2c1 (stereo not drawn)
MIC [1]: 128 µg/mL (≈ 276 µM)
MIC [2]: 256 µg/mL (≈ 551 µM)
MIC (Mycobacterium avium): 128 µg/mL (≈ 276 µM)

COc1cc(NC(C)CCCNC(=O)NNC(=O)NC(c2ccccc2)(c2ccccc2)c2ccccc2)c2ncccc2c1 (stereo not drawn)
MIC [1]: 128 µg/mL (≈ 212 µM)
MIC [2]: 128 µg/mL (≈ 212 µM)
MIC (Mycobacterium avium): 128 µg/mL (≈ 212 µM)
IC50 (L6): > 65 µg/mL

COc1cc(NC(C)CCCNC(=O)/C=C/c2cc(C(F)(F)F)cc(C(F)(F)F)c2)c2ncccc2c1 (stereo not drawn)
MIC [1]: 16 µg/mL (≈ 30.4 µM)
MIC [2]: 64 µg/mL (≈ 122 µM)
MIC (Mycobacterium avium): 16 µg/mL (≈ 30.4 µM)
IC50 (Plasmodium berghei): 2390 nM

COc1cc(NC(C)CCCNC(=O)NNC(=O)NCCCCCO)c2ncccc2c1 (stereo not drawn)
MIC [1]: 256 µg/mL (≈ 573 µM)
MIC [2]: 256 µg/mL (≈ 573 µM)
MIC (Mycobacterium avium): 256 µg/mL (≈ 573 µM)

COc1cc(NC(C)CCCNC(=O)NNC(=O)NCCCO)c2ncccc2c1 (stereo not drawn)
MIC [1]: 256 µg/mL (≈ 612 µM)
MIC [2]: 256 µg/mL (≈ 612 µM)
MIC (Mycobacterium avium): 256 µg/mL (≈ 612 µM)

COc1cc(NC(C)CCCNC(=O)Nc2ccc(Cl)cc2)c2ncccc2c1 (stereo not drawn)
MIC [1]: 16 µg/mL (≈ 38.7 µM)
MIC [2]: 64 µg/mL (≈ 155 µM)
MIC (Mycobacterium avium): 32 µg/mL (≈ 77.5 µM)

COc1cc(NC(C)CCCNC(=O)Nc2cccc(C(F)(F)F)c2)c2ncccc2c1 (stereo not drawn)
MIC [1]: 2 µg/mL (≈ 4.48 µM)
MIC [2]: 2 µg/mL (≈ 4.48 µM)
MIC (Mycobacterium avium): 2 µg/mL (≈ 4.48 µM)
IC50 (L6): 150 µg/mL (≈ 336 µM)

COc1cc(NC(C)CCCNC(=O)Nc2ccc(F)cc2)c2ncccc2c1 (stereo not drawn)
MIC [1]: 8 µg/mL (≈ 20.2 µM)
MIC [2]: 16 µg/mL (≈ 40.4 µM)
MIC (Mycobacterium avium): 16 µg/mL (≈ 40.4 µM)
IC50 (L6): 9.3 µg/mL (≈ 23.5 µM)

COc1cc(NC(C)CCCNC(=O)NNC(=O)Nc2ccc(Cl)c(C(F)(F)F)c2)c2ncccc2c1 (stereo not drawn)
MIC [1]: 2 µg/mL (≈ 3.71 µM)
MIC [2]: 2 µg/mL (≈ 3.71 µM)
MIC (Mycobacterium avium): 2 µg/mL (≈ 3.71 µM)
IC50 (L6): 30 µg/mL (≈ 55.7 µM)
